The source of these data is ChEMBL document CHEMBL4433213, “Investigation on 2',3'-O-Substituted ATP Derivatives and Analogs as Novel P2X3 Receptor Antagonists” (ACS Med Chem Lett, 2019).

One experiment has as its target T1, P2X purinoceptor 1 (Homo sapiens, UniProt P51575).
T1 sequence (P51575 whole entry): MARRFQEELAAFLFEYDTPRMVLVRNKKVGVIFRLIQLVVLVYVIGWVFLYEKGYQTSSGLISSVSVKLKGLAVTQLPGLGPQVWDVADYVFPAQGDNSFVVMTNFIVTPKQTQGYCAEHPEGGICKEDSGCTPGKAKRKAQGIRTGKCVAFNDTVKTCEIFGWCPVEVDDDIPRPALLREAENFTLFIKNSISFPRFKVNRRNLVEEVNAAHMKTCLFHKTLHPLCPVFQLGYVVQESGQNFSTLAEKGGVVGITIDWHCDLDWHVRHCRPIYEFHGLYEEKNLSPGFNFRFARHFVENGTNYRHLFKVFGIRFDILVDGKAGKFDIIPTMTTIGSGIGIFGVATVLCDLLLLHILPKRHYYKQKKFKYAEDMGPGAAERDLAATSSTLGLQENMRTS
Nature of the experiment: Antagonist activity at human P2X1R transfected in human 1321N1 cells assessed as inhibition of ATP-induced calcium influx. It is filed as cell-based. An outline of the steps:
(§1)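 1321N1 astrocytoma cells stably expressing human P2X1, P2X2, P2X3 or P2X4 receptor. Calcium influx was induced by ATP at the EC80 for each subtype. Results are given as IC50 (μM) or % inhibition at the indicated concentration.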

Experiment [1] addresses T2, P2X purinoceptor 3 (Mus musculus, UniProt Q3UR32).
T2 sequence (Q3UR32 whole entry): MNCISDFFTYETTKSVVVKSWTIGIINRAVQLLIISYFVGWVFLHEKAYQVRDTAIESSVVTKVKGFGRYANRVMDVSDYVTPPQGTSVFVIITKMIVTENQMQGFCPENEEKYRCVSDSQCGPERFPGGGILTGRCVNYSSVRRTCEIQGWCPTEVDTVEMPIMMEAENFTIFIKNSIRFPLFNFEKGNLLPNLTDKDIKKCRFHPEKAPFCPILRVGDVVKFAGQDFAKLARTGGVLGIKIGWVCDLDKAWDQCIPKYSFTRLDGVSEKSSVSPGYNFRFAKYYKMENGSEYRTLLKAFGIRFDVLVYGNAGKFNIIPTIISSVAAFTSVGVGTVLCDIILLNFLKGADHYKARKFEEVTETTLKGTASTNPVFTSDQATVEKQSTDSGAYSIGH
As to the kind of experiment: Antagonist activity at P2X3R in mouse TG sensory neurons assessed as inhibition of P2X3R agonist alpha,beta-meATP-induced current at -65 mV holding potential by whole cell voltage clamp method. The gist of the method:
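Mouse trigeminal sensory neurons were recorded by whole-cell patch clamp. Test compound (0.001–10 μM) was applied before 10 μM α,β-meATP, and inhibition of the agonist-evoked P2X3 current was measured. IC50 was taken from concentration–inhibition curves. N = 5–6 cells.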

The target in experiment [2] is T3, P2X purinoceptor 1 (Homo sapiens) (UniProt P51575).
T3 sequence (whole entry): T1 sequence (P51575 whole entry)
Nature of the experiment: Antagonist activity at human P2X1R transfected in human 1321N1 cells assessed as inhibition of ATP-induced calcium influx relative to control. It is filed as cell-based. The following applies: concentration not given here. An outline of the steps: as §1

The target in a further experiment is T4, P2X purinoceptor 2 (Homo sapiens, UniProt Q9UBL9).
T4 sequence (Q9UBL9 whole entry): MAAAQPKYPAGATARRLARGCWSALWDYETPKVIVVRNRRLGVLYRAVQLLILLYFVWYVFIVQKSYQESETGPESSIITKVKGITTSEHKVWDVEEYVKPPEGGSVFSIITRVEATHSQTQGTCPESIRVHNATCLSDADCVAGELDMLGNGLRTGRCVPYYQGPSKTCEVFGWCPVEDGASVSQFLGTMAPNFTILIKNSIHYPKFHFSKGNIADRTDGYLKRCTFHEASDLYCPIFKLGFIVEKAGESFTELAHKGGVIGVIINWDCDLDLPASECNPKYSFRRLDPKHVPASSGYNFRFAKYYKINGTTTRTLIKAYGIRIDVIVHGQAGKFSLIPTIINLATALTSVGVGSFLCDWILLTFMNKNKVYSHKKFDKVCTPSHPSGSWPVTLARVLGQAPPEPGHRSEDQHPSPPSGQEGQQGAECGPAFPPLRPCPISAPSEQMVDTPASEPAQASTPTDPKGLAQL
As to the kind of experiment: Antagonist activity at human P2X2R transfected in human 1321N1 cells assessed as inhibition of ATP-induced calcium influx. It is filed as cell-based. The gist of the method: as §1

In experiment [3] the target is T5, P2X purinoceptor 2 (Homo sapiens) (UniProt Q9UBL9).
T5 sequence (whole entry): T4 sequence (Q9UBL9 whole entry)
As to the kind of experiment: Antagonist activity at human P2X2R transfected in human 1321N1 cells assessed as inhibition of ATP-induced calcium influx relative to control. It is filed as cell-based. The following applies: concentration not given here. An outline of the steps: as §1

Experiment [4] has as its target T6, P2X purinoceptor 3 (Homo sapiens, UniProt P56373).
T6 sequence (P56373 whole entry): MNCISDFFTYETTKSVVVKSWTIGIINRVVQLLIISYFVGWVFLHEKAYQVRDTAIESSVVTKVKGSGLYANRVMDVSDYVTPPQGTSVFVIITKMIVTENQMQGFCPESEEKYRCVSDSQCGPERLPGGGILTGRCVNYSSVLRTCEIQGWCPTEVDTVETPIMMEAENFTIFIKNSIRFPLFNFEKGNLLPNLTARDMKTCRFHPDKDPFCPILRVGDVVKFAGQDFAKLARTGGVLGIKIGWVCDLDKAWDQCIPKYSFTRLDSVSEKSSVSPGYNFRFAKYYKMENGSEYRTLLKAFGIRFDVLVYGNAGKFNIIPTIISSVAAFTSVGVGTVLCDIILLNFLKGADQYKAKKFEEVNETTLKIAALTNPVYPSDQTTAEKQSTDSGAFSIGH
As to the kind of experiment: Antagonist activity at human P2X3R transfected in human 1321N1 cells assessed as inhibition of ATP-induced calcium influx. It is filed as cell-based. An outline of the steps: as §1

The target of another experiment is T7, P2X purinoceptor 4 (Homo sapiens, UniProt Q99571).
T7 sequence (Q99571 whole entry): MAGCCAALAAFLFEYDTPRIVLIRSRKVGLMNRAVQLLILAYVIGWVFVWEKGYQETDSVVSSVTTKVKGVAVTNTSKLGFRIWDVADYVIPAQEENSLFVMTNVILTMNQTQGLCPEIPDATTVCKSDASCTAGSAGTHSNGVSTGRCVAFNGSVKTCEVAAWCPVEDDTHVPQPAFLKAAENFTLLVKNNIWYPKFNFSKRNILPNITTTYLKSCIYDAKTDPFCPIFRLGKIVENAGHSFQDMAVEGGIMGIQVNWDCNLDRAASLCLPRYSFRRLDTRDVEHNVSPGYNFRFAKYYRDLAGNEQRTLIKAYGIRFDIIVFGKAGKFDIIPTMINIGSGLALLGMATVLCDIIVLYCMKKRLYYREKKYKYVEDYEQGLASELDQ
As to the kind of experiment: Antagonist activity at human P2X4R transfected in human 1321N1 cells assessed as inhibition of ATP-induced calcium influx. The class given is cell-based. An outline of the steps:
as §1

Another experiment concerns the target T8, P2X purinoceptor 7 (Homo sapiens, UniProt Q99572).
T8 sequence (Q99572 whole entry): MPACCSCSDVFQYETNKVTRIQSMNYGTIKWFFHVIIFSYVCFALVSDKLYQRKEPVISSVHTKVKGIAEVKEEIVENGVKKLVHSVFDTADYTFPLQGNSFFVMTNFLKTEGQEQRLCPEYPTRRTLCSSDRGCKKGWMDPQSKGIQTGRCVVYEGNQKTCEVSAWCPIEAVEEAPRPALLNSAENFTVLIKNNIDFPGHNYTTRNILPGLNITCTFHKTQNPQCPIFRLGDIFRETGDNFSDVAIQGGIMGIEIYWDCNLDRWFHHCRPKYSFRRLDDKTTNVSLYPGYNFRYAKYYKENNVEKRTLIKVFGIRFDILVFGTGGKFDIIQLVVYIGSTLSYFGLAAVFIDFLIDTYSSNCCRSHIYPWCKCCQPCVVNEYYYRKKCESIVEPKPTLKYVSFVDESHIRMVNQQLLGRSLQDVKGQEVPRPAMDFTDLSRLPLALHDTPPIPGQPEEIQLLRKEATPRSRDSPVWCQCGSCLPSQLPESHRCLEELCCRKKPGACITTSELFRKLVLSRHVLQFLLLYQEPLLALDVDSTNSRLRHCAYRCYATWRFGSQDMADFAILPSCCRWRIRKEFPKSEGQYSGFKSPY
Nature of the experiment: Antagonist activity at human P2X7R transfected in human 1321N1 cells assessed as inhibition of Bz-ATP-induced calcium influx. It is filed as cell-based.

The species entered for experiment [5] is Homo sapiens. As to the kind of experiment: Selectivity ratio of IC50 for human P2X4R transfected in human […] 1321N1 cells to IC50 for human transfected in human 1321N1 cells. The class given is cell-based.
The species named for experiment [6] is Homo sapiens. Nature of the experiment: Selectivity ratio of IC50 for human P2X7R transfected in human […] 1321N1 cells to IC50 for human transfected in human 1321N1 cells. It is filed as cell-based.
In experiment [7] the target is T9, P2X purinoceptor 3 (Homo sapiens) (UniProt P56373).
T9 sequence (whole entry): T6 sequence (P56373 whole entry)
As to the kind of experiment: Antagonist activity at human P2X3R transfected in human 1321N1 cells assessed as inhibition of ATP-induced calcium influx relative to control. The class given is cell-based. The following applies: concentration not given here. An outline of the steps: as §1

The target in experiment [8] is T10, P2X purinoceptor 4 (Homo sapiens) (UniProt Q99571).
T10 sequence (whole entry): T7 sequence (Q99571 whole entry)
Nature of the experiment: Antagonist activity at human P2X4R transfected in human 1321N1 cells assessed as inhibition of ATP-induced calcium influx relative to control. The class given is cell-based. The following applies: concentration not given here. An outline of the steps:
as §1

For experiment [9], the target named is T11, P2X purinoceptor 7 (Homo sapiens) (UniProt Q99572).
T11 sequence (whole entry): T8 sequence (Q99572 whole entry)
Nature of the experiment: Antagonist activity at human P2X7R transfected in human 1321N1 cells assessed as inhibition of Bz-ATP-induced calcium influx relative to control. It is filed as cell-based. The following applies: concentration not given here.

For experiment [10], the species on record is Homo sapiens. Nature of the experiment: Selectivity ratio of IC50 for human P2X1R transfected in human […] 1321N1 cells to IC50 for human transfected in human 1321N1 cells. The class given is cell-based.

For the molecule `Nc1ncnc2c1ncn2[C@@H]1O[C@H](COP(=O)(O)OP(=O)(O)OP(=O)(O)O)[C@H]2O[C@@H](c3ccccc3)O[C@H]21`, the IC50 (as a rule, the concentration that gives 50% inhibition) is at least 10 µM at P2X purinoceptor 1; 81 nM on P2X purinoceptor 3 [1]; above 100 µM at P2X purinoceptor 2; 0.611 µM on P2X purinoceptor 3 [4]; 11 µM on P2X purinoceptor 4; 8.53 µM at P2X purinoceptor 7. The inhibition (commonly the drop in the measured response relative to a control, in per cent) was 44% in experiment [2] and 18% in experiment [3]. Also, the Ratio IC50 in the experiment listed under Homo sapiens [5] turned out to be 14; in the experiment filed under Homo sapiens [6] it was 18.

With `CC1(C)O[C@@H]2[C@H](O1)[C@@H](COC(=O)c1cc(C(=O)O)c(C(=O)O)cc1C(=O)O)O[C@H]2n1cnc2c(N)ncnc21`, the IC50 on P2X purinoceptor 1 was above 10 µM; on P2X purinoceptor 2 it was above 10 µM; at P2X purinoceptor 3 [4], at least 100 µM; at P2X purinoceptor 4 it was above 30 µM; on P2X purinoceptor 7, above 30 µM. Further, the inhibition came to 13% in experiment [2], 30% in [3], 56% in [7] and 35% in experiment [8].

For `CC1(C)O[C@@H]2[C@H](O1)[C@@H](C(=O)N[C@@H](CCC(=O)O)C(=O)O)O[C@H]2n1cnc2c(N)ncnc21`, the IC50 is above 100 µM at P2X purinoceptor 1; above 100 µM on P2X purinoceptor 2; above 100 µM at P2X purinoceptor 3 [4]; above 100 µM on P2X purinoceptor 4; above 30 µM at P2X purinoceptor 7. Besides, the inhibition in experiment [2] was 21%; in [3], 6%; in experiment [7] it was 15%; in [8], -6%; in [9], -9%.

With `Nc1ncnc2c1ncn2[C@@H]1O[C@H](COP(=O)(O)OP(=O)(O)OP(=O)(O)O)[C@H]2O[C@H](c3ccccc3)O[C@H]21`, the IC50 was above 100 µM on P2X purinoceptor 1; 211 nM at P2X purinoceptor 3 [1]; above 100 µM at P2X purinoceptor 2; 5.83 µM on P2X purinoceptor 3 [4]; 12.4 µM at P2X purinoceptor 4; above 100 µM at P2X purinoceptor 7. For the same molecule, the inhibition in experiment [2] stood at 27%; in experiment [3], 16%; in [9], 21%.

Turning to `Nc1ncnc2c1ncn2[C@@H]1O[C@H](COP(=O)(O)OP(=O)(O)OP(=O)(O)O)[C@H]2OC3(CCCCC3)O[C@H]21`, the IC50 was 8.06 µM on P2X purinoceptor 1; 83 nM at P2X purinoceptor 3 [1]; above 100 µM on P2X purinoceptor 2; 0.883 µM on P2X purinoceptor 3 [4]; 29.6 µM on P2X purinoceptor 4; above 100 µM on P2X purinoceptor 7. In addition, the inhibition in experiment [3] stood at 20%; in experiment [9], 30%. Further, the Ratio IC50 in the experiment filed under Homo sapiens [10] stood at 10.
